Experimental data from paper PMC3065024 (Nuclear medicine and biology, 2011).
One block for each compound: values may come before it.

Assays:
9L glioma cells [1] = test: In vitro cell uptake studies in 9L cells; assay type: cell-based; settings: time course up to 2 h
Procedure, shortened: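 9L gliosarcoma cells were grown in DMEM with 10% FBS and 1% penicillin/streptomycin at 37 °C, 5% CO2. They were seeded at 2.0 × 10^5 cells/well 24 h ahead and rinsed with warm PBS containing Ca2+/Mg2+. Radiotracer in PBS (~500,000 cpm/mL/well) was applied for 5, 30, 60 or 120 min at 37 °C. Cells were washed in ice-cold Ca/Mg-free PBS, lysed in 1 M NaOH and gamma-counted. Uptake is %ID/100 μg Lowry protein, in triplicate.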

9L glioma cells [2] = test: Uptake mechanism; assay type: cell-based; settings: 30 min incubation
Procedure, shortened: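 The plating, washing, lysis and counting of 9L cells were as in the uptake assay. The radiotracer in PBS was co-incubated with MeAIB, L-Ala, L-Ser, BCH, D-Met or NEM at 0.5, 1 or 5 mM. For sodium dependence, PBS was replaced by Na+-free buffer (143 mM choline chloride, 2.68 mM KCl, 1.47 mM KH2PO4). Incubation was 30 min at 37 °C. Values are normalised to uninhibited uptake in PBS, n = 3.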

9L xenograft = test: In vivo biodistribution in Fisher rats with 9L glioma tumors; settings: for Tumor uptake: 9L tumor, n = 5; for Tumor uptake / Blood uptake / Bone uptake / Brain uptake / Heart uptake / Kidney uptake / Liver uptake / Lung uptake / Muscle uptake / Pancreas uptake / Skin uptake / Spleen uptake: mean ± SD; for Blood uptake / Bone uptake / Brain uptake / Heart uptake / Kidney uptake / Liver uptake / Lung uptake / Muscle uptake / Pancreas uptake / Skin uptake / Spleen uptake: six rats
9L tumor = test: Small animal imaging with a microPET in 9L tumor bearing rats; assay type: in vivo, F344 rats; settings: after intravenous injection, dynamic PET scan
Procedure, shortened: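 Rats bearing 9L xenografts were anaesthetised with 1–2% isoflurane and given 30–37 MBq (0.8–1 mCi) of radiotracer via the lateral tail vein. Dynamic small-animal PET acquisition started at injection and ran 2 h (5 min frames, 0.5 mm3 voxels), with a heating pad for body temperature. Region-of-interest analysis gave tissue time-activity curves.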

LAT2 = settings: cited from earlier work
[3] = 30 min after single intravenous injection
[4] = 60 min after single intravenous injection

Tumor uptake (9L xenograft; [3]): 0.82 ± 0.06 % ID/g
Tumor uptake (9L xenograft; [4]): 0.90 ± 0.20 % ID/g
Tumor to blood ratio (9L xenograft; 30 min after injection): 1.12
Tumor/Brain ratio (9L xenograft; 30 min after injection): 1.55
Tumor/Muscle ratio (9L xenograft; 30 min after injection): 1.41
Blood uptake (9L xenograft; [3]): 0.73 ± 0.08 % ID/g
Bone uptake (9L xenograft; [3]): 0.41 ± 0.03 % ID/g
Brain uptake (9L xenograft; [3]): 0.53 ± 0.03 % ID/g
Heart uptake (9L xenograft; [3]): 0.70 ± 0.07 % ID/g
Kidney uptake (9L xenograft; [3]): 0.72 ± 0.05 % ID/g
Liver uptake (9L xenograft; [3]): 0.71 ± 0.07 % ID/g
Lung uptake (9L xenograft; [3]): 0.68 ± 0.08 % ID/g
Muscle uptake (9L xenograft; [3]): 0.58 ± 0.05 % ID/g
Pancreas uptake (9L xenograft; [3]): 2.66 ± 0.20 % ID/g
Skin uptake (9L xenograft; [3]): 0.57 ± 0.07 % ID/g
Spleen uptake (9L xenograft; [3]): 0.75 ± 0.06 % ID/g
Tumor to blood ratio (9L xenograft; 60 min after injection): 1.38
Tumor/Brain ratio (9L xenograft; 60 min after injection): 1.73
Tumor/Muscle ratio (tumor to background) (9L xenograft; 60 min after injection): 1.45
Blood uptake (9L xenograft; [4]): 0.65 ± 0.05 % ID/g
Bone uptake (9L xenograft; [4]): 0.41 ± 0.04 % ID/g
Brain uptake (9L xenograft; [4]): 0.52 ± 0.05 % ID/g
Heart uptake (9L xenograft; [4]): 0.63 ± 0.05 % ID/g
Kidney uptake (9L xenograft; [4]): 0.63 ± 0.05 % ID/g
Liver uptake (9L xenograft; [4]): 0.63 ± 0.05 % ID/g
Lung uptake (9L xenograft; [4]): 0.61 ± 0.05 % ID/g
Muscle uptake (9L xenograft; [4]): 0.62 ± 0.05 % ID/g
Pancreas uptake (9L xenograft; [4]): 2.45 ± 0.27 % ID/g
Skin uptake (9L xenograft; [4]): 0.60 ± 0.09 % ID/g
Spleen uptake (9L xenograft; [4]): 0.69 ± 0.05 % ID/g
In vivo metabolic stability (from bone uptake) (9L xenograft; bone uptake not significant at 30 and 60 min): metabolically stable
SMILES: N[C@@H](Cc1ccc(CC[18F])cc1)C(=O)O [FEP, p-(2-[^18F]fluoroethyl)-L-phenylalanine]
Maximum uptake relative to FET (9L glioma cells [1]): about 1.4 fold
Inhibition of uptake by BCH (9L glioma cells [2]; 5 mM BCH (system L inhibitor), normalized to uptake in PBS): more than 98%
Inhibition of uptake by D-Met (9L glioma cells [2]; D-Met (LAT1 specific inhibitor)): very similar effect as BCH
Inhibition of uptake by MeAIB (9L glioma cells [2]; MeAIB (system A inhibitor) 0.5 to 5 mM): no inhibition
Sodium dependence of uptake (9L glioma cells [2]; Na+ replaced with choline vs PBS): sodium independent
Time for radioactivity in heart and muscle to reach a plateau (9L tumor): 20 min

SMILES: N[C@@H](Cc1ccc(OCC[18F])cc1)C(=O)O [FET, O-(2-[^18F]fluoroethyl)-L-tyrosine]
Transport subtype selectivity (LAT2): selectively transported via LAT2
